Results published in ChEMBL document CHEMBL1132387, “N-arylpiperazinone inhibitors of farnesyltransferase: discovery and biological activity” (J Med Chem, 1999).
Several values for one entry are separate records, joined by “and”; a condition that tells them apart may be missing. Identical values can stand only once.

How the values were obtained:
[1] = target: Protein farnesyltransferase (Homo sapiens, UniProt P49354+P49356); assay: Inhibition of [3H]FPP incorporation into recombinant human K-Ras by Farnesyltransferase; assay type: protein-complex assay
How it was run: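 FTase-catalyzed incorporation of [³H]FPP into recombinant human K-Ras protein. IC50 is the compound concentration giving 50% inhibition of that incorporation.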

[2] = system: Rat1; assay: Inhibition of anchorage-independent growth by 90% in human H-ras-transformed RAT1 cells in soft agar; assay type: functional; details: Rattus norvegicus
How it was run: (§1)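 RAT1 cells transformed with human H- or K-ras were suspended in soft agar to measure colony formation. IC90 is the concentration inhibiting anchorage-independent growth by 90% relative to vehicle-treated control. Values are reported as ranges.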

[3] = system: Rat1; assay: Inhibition of anchorage independent growth of H-ras-transformed RAT1 cells on poly(HEMA) coated microtiter plate; assay type: functional, cell-based; details: Rattus norvegicus
How it was run: (§2)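 Anchorage-independent growth assay: cells grown on poly(HEMA)-coated microtiter plates. IC50 is the compound concentration that inhibits 50% of cell growth.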

[4] = system: DLD-1; assay: Concentration required to inhibit growth of human tumor DLD1 cell line on poly(HEMA) coated microtiter plate; assay type: functional, cell-based; how it was run: as §2
[5] = system: Mus musculus; assay: Tumor growth inhibition against subcutaneously injected H-ras Rat1 cells in female nude mice after continuous infusion of 1.4 mg/kg/day; assay type: functional; details: route subcutaneous
How it was run: (§3)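 Female nude mice were injected subcutaneously with H- or K-ras-transformed RAT1 cells. Treatment began 24 h later with vehicle (50% DMSO/water) or compound, n = 8–10, for about 14 days. Dosing was once-daily subcutaneous injection or continuous sc infusion by implanted Alzet osmotic pump. Tumor growth inhibition is relative to vehicle controls.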

[6] = system: Mus musculus; assay: Tumor growth inhibition against subcutaneously injected H-ras-Rat1 cells in female nude mice after continuous infusion of 14 mg/kg/day; assay type: functional; details: route subcutaneous; how it was run: as §3
[7] = system: MCF7; assay: Concentration required to inhibit growth of human tumor MCF-7 cells line on poly(HEMA) coated microtiter plate; assay type: functional, cell-based; how it was run: as §2
[8] = system: Rat1; assay: Inhibition of anchorage-independent growth by 90% in human K-ras-transformed RAT1 cells in soft agar; assay type: functional; details: Rattus norvegicus; how it was run: as §1
[9] = target: Geranylgeranyl transferase type I (Homo sapiens, UniProt P49354+P53609); assay: Inhibition of [3H]GGPP incorporation into recombinant human RhoA by Geranylgeranyl transferase type I; assay type: protein-complex assay
How it was run: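 GGTase I-catalyzed incorporation of [³H]GGPP into recombinant human RhoA protein. IC50 is the concentration giving 50% inhibition.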

[10] = system: Rat1; assay: Highest concentration compatible with 80% cell survival in cultured RAT1 cells; assay type: functional; details: Rattus norvegicus
How it was run: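 Normal RAT1 cells in culture, with viability read by MTT staining. The value is the highest compound concentration compatible with 80% cell survival.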

[11] = system: Rat1; assay: Inhibition of anchorage-independent growth by 90% of human K-ras-transformed RAT1 cells in soft agar; assay type: functional; details: Rattus norvegicus; how it was run: as §1

Molecule `CCCC[C@H]1CN(C(=O)c2cccc3ccccc23)CCN1Cc1cncn1Cc1ccccc1` has an IC50 [1] of 495 nM.

`CCS(=O)(=O)C[C@@H]1CN(c2cccc(Cl)c2)C(=O)CN1Cc1cncn1Cc1ccc(C#N)cc1` was tested, and the IC90 [2] was 30 nM, the IC50 [3] was 8 nM and the IC50 [4] was 1500 nM. For the same molecule, the IC50 [1] was 0.18 nM, the Tumor growth inhibition [5] was 73% and the Tumor growth inhibition [6] was 100% and 60%. The IC50 [7] was 5 nM, the IC90 [8] was 1000 nM and the IC50 [9] was > 100000 nM. The IC20 [10] was > 100000 nM.

In the case of `CCCC[C@H]1CN(C(=O)c2cccc3ccccc23)CCN1C[C@@H](N)S`, the IC50 [1] is reported as 1 nM.

For `CCCC[C@H]1CN(c2cccc(C)c2C)C(=O)CN1Cc1cncn1Cc1ccc(C#N)cc1`, the IC90 [2] was 100 nM, the IC90 [11] was 2500 nM and the IC50 [3] was 28 nM. It also gave an IC50 [1] of 0.44 nM, an IC50 [9] of 10000 nM and an IC20 [10] of 25000 nM.

`CCCC[C@H]1CN(c2cccc(Cl)c2)C(=O)CN1Cc1cncn1Cc1ccc(C#N)cc1` gave an IC50 [1] of 0.11 nM.

Molecule `CCCC[C@H]1CN(C(=O)c2cccc3ccccc23)CCN1Cc1cncn1Cc1ccc(C#N)cc1` has an IC50 [1] of 21 nM.

With `C[C@@H]1CN(c2cccc(Cl)c2)C(=O)CN1Cc1cncn1Cc1ccc(C#N)cc1` the IC50 [1] was 80 nM.

Molecule `C[C@H]1CN(c2cccc(Cl)c2)C(=O)CN1Cc1cncn1Cc1ccc(C#N)cc1` has an IC50 [1] of 9 nM.

`CCCC[C@H]1CN(C(=O)c2cccc3ccccc23)CCN1Cc1c[nH]cn1` gave an IC50 [1] of 7300 nM.
